Experimental data taken from ChEMBL document CHEMBL2331135, “New selective carbonic anhydrase IX inhibitors: synthesis and pharmacological evaluation of diarylpyrazole-benzenesulfonamides” (Bioorg Med Chem, 2013).
pIC50, pKi: −log10 of the molar value. Calls of active or inactive are those of the source. No cut-off for these calls is given here.

Tests used:
Carbonic anhydrase 9 = Carbonic anhydrase 9 (Homo sapiens, UniProt Q16790); assay: Inhibition of human carbonic anhydrase 9 preincubated for 10 mins by CO2 hydration stopped-flow assay
MDA-MB-231 [1] = assay: Potentiation of doxorubicin-induced cytotoxicity against human MDA-MB-231 cells under normoxic condition at 1 uM after 72 hrs by MTS assay; type: functional, cell-based
MDA-MB-231 [2] = assay: Cytotoxicity against human MDA-MB-231 cells after 72 hrs by MTS assay; settings: MDA-MB-231, 72 h
Carbonic anhydrase 1 = Carbonic anhydrase 1 (Homo sapiens, UniProt P00915); assay: Inhibition of human carbonic anhydrase 1 preincubated for 10 mins by CO2 hydration stopped-flow assay
Homo sapiens [3] = species on record: Homo sapiens; assay: Selectivity ratio of Ki for human carbonic anhydrase 2 to Ki for human carbonic anhydrase 9
In short: (§1)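 Stopped-flow CO2 hydration assay using 0.2 mM phenol red read at 557 nm, in 10 mM Hepes pH 7.5 with 0.1 M Na2SO4. Substrate was CO2-saturated water at 25 °C. Enzyme and inhibitor were preincubated 10 min at room temperature, testing at least seven inhibitor concentrations, with dilutions going down to 0.01 nM. Ki came from Lineweaver-Burk plots, triplicates averaged. The ratios are hCA I or hCA II Ki divided by hCA IX Ki.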

Carbonic anhydrase 2 = Carbonic anhydrase 2 (Homo sapiens, UniProt P00918); assay: Inhibition of human carbonic anhydrase 2 preincubated for 10 mins by CO2 hydration stopped-flow assay
Homo sapiens [4] = species on record: Homo sapiens; assay: Selectivity ratio of Ki for human carbonic anhydrase 1 to Ki for human carbonic anhydrase 9; in short: as §1
MDA-MB-231 [5] = assay: Potentiation of doxorubicin-induced cytotoxicity against human MDA-MB-231 cells under hypoxic condition at 1 uM after 72 hrs by MTS assay; type: functional, cell-based
In short: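 MDA-MB-231 cells (2×10^3 per well) were seeded in DMEM with 10% FCS, buffered with 22.3 mM bicarbonate, and moved to hypoxia (1% O2, 5% CO2, N2 balance). Cells were then held 72 h at 37 °C under hypoxia. Read-out was MTS, 1 h, A492. IC50 is the doxorubicin concentration giving 50% absorbance reduction. Data come from three independent experiments, six wells each.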

MDA-MB-231 [6] = assay: Ratio of IC50 for human MDA-MB-231 cells under hypoxic condition to IC50 for human MDA-MB-231 cells under normoxic condition; type: functional

Chain of Carbonic anhydrase 1 (P00915 whole entry): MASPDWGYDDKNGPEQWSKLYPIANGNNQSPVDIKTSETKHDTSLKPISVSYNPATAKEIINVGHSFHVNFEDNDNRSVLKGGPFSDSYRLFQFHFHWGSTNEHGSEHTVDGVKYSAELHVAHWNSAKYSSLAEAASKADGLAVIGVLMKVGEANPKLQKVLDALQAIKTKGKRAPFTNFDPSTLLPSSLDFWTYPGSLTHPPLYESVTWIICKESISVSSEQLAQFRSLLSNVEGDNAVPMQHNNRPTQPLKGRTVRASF

Row | Structure (SMILES) | pKi (Carbonic anhydrase 9) | further results
1 | NS(=O)(=O)c1cccc(-n2nc(CO)cc2-c2ccccc2)c1 | 7.51 | 
2 | NS(=O)(=O)c1ccc(-n2nc(CO)cc2-c2cccc3ccccc23)cc1 | 6.60 | 
3 | NS(=O)(=O)c1ccc(-n2cc(CO)c(-c3ccccc3)n2)cc1 | 7.18 | 
4 | COc1ccccc1-c1cc(CO)nn1-c1ccc(S(N)(=O)=O)cc1 | 7.49 | 
5 | Cc1ccc(-c2cc(CO)nn2-c2ccc(S(N)(=O)=O)cc2)cc1 |  | pKi (Carbonic anhydrase 1): 5.82; Ratio Ki (Homo sapiens [3]): 8; pKi (Carbonic anhydrase 2): 6.75; Ratio Ki (Homo sapiens [4]): 69
6 | NS(=O)(=O)c1ccc(-n2nc(-c3ccccc3)cc2CO)cc1 | 6.80 | 
7 | COc1cccc2c1C(=O)c1c(O)c3c(c(O)c1C2=O)C[C@@](O)(C(=O)CO)C[C@@H]3O[C@H]1C[C@H](N)[C@H](O)[C@H](C)O1 [DOXORUBICIN] |  | Ratio IC50 (MDA-MB-231 [6]): 3
8 | COc1ccc2cc(-c3nn(-c4ccc(S(N)(=O)=O)cc4)cc3CO)ccc2c1 | 7.32 | 
9 | COc1ccc2cc(-c3cc(CO)nn3-c3ccc(S(N)(=O)=O)cc3)ccc2c1Br | 7.52 | 
10 | NS(=O)(=O)c1ccc(-n2cc(CO)c(-c3ccc4ccccc4c3)n2)cc1 | 7.31 | 
11 | NS(=O)(=O)c1ccc(-n2nc(CO)cc2-c2ccc3c(ccc4ccccc43)c2)cc1 | 5.73 | pKi (Carbonic anhydrase 1): < 5.00; Ratio Ki (Homo sapiens [3]): > 5; pKi (Carbonic anhydrase 2): < 5.00; Ratio Ki (Homo sapiens [4]): > 5

Now from value to compound, other results behind:

Row | pKi (Carbonic anhydrase 9) | Structure (SMILES) | further results
12 | 7.54 | COc1ccc2cc(-c3cc(CO)nn3-c3cccc(S(N)(=O)=O)c3)ccc2c1 | 
13 | 7.59 | COc1cccc(-c2cc(CO)nn2-c2ccc(S(N)(=O)=O)cc2)c1 | 
14 | 7.72 | COc1ccc2cc(-c3cc(CO)nn3-c3ccc(S(N)(=O)=O)cc3)ccc2c1 | Activity (MDA-MB-231 [1]): inactive; pIC50 (MDA-MB-231 [2]): < 4.30
15 | 7.57 | NS(=O)(=O)c1ccc(-n2nc(CO)cc2-c2ccccc2)cc1 | 
16 | 7.72 | NS(=O)(=O)c1cccc(-n2nc(CO)cc2-c2ccc3ccccc3c2)c1 | Activity (MDA-MB-231 [5]): Active; Activity (MDA-MB-231 [1]): inactive; pIC50 (MDA-MB-231 [2]): < 4.30
17 | 7.57 | N#Cc1ccc(-c2cc(CO)nn2-c2ccc(S(N)(=O)=O)cc2)cc1 | 
18 | 7.89 | NS(=O)(=O)c1ccc(-n2nc(CO)cc2-c2cccnc2)cc1 | 
19 | 7.64 | NS(=O)(=O)c1ccc(-n2nc(CCO)cc2-c2ccccc2)cc1 | 
20 | 7.68 | NS(=O)(=O)c1ccc(-n2nc(-c3ccc4ccccc4c3)cc2CO)cc1 | 
21 | 7.82 | NS(=O)(=O)c1ccc(-n2nc(CO)cc2-c2ccc(Br)cc2)cc1 | Activity (MDA-MB-231 [5]): Active; Activity (MDA-MB-231 [1]): inactive; pIC50 (MDA-MB-231 [2]): < 4.30
22 | 7.57 | NS(=O)(=O)c1ccc(-n2nc(CO)cc2-c2ccc(-c3ccccc3)cc2)cc1 | 
23 | 7.77 | NS(=O)(=O)c1ccc(-n2nc(CO)cc2-c2ccc3ccccc3c2)cc1 | 
